Here are results for one compound from ChEMBL document CHEMBL3576866, “Discovery of a Cyclic Boronic Acid β-Lactamase Inhibitor (RPX7009) with Utility vs Class A Serine Carbapenemases” (J Med Chem, 2015).

Data set [1] concerns Enterobacter cloacae. In words: Inhibition of Enterobacter cloacae EC1010 CMY-6 assessed as cefepime MIC at 4 ug/ml by broth microdilution method. Summed up: (§1)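 CLSI broth microdilution (M07-A9) against clinical strains expressing serine β-lactamases.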
In general terms: Broth dilution looks for growth in wells or tubes with falling amounts of substance.

The target in the next data set is Dipeptidyl peptidase 2 (Homo sapiens, UniProt Q9UHL4). Nature of the data set: Inhibition of dipeptidyl peptidase 7 (unknown origin) using H-Lys-Pro-AMC as substrate preincubated for 10 mins followed by substrate addition measured for 30 mins by spectrophotometric analysis. An outline of the steps: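 DPP7 (commercial) in 50 mM Na-acetate, pH 5.8. Preincubated 10 min at 37 °C with inhibitor at several concentrations, then H-Lys-Pro-AMC (listed at 100 μM) added and fluorescence monitored for 30 min. Activity was relative to a no-treatment control; IC50 is the concentration giving half inhibition.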

Data set [2] has as its target Beta-lactamase (Enterobacter cloacae) (UniProt G8A3U3). Nature of the data set: Inhibition of Enterobacter cloacae ECL1003 TEM assessed as cefepime MIC at 4 ug/ml by broth microdilution method.
For data set [3], the target named is Carbapenem-hydrolyzing beta-lactamase KPC (Klebsiella oxytoca) (UniProt Q848S6). In words: Inhibition of Klebsiella oxytoca KX1019 KPC-2 assessed as meropenem MIC at 4 ug/ml by broth microdilution method. An outline of the steps:
(§2)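 CLSI broth microdilution (M07-A9, 2012) MIC of the carbapenem against clinical serine carbapenemase-producing strain, tested alone and with the inhibitor held at a fixed 4 μg/mL.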

The nature of data set [4]: Half life in rat at 1000 mg/kg, iv administered as 0.5 hrs infusion by HPLC-MS method. It is filed as ADME, organism-based. To be noted: in vivo.
Data set [5] addresses T1, Class A carbapenemase (Enterobacter cloacae) (UniProt A7WP95).
T1 sequence (whole entry): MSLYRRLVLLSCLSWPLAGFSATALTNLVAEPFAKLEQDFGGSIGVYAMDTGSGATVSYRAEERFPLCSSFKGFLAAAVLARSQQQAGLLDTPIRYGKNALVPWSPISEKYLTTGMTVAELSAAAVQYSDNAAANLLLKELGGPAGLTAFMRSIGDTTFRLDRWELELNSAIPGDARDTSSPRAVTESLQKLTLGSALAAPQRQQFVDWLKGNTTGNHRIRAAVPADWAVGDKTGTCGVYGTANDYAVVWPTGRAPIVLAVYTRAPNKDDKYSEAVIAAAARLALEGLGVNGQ
In words: Inhibition of Enterobacter cloacae ECL1058 KPC-3 assessed as meropenem MIC at 4 ug/ml by broth microdilution method.

Data set [6] is described as follows: Inhibition of chymotrypsin (unknown origin) using Suc-AAPF-AMC as substrate preincubated for 10 mins followed by substrate addition measured for 30 mins by spectrophotometric analysis. On the set-up: species or system Homo sapiens. Summed up:
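Chymotrypsin, from a commercial source, in 20 mM Tris-HCl, pH 8, 150 mM NaCl, 2.5 mM CaCl2. Incubated 10 min at 37 °C with varied inhibitor concentrations. Suc-AAPF-AMC (listed at 10 μM) was added and the reaction read for 30 min. Rates were relative to untreated; IC50 is the concentration giving 50% inhibition.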

The next data set deals with Klebsiella oxytoca. Nature of the data set: Inhibition of Klebsiella oxytoca KX1017 OXA-2 assessed as ertapenem MIC at 4 ug/ml by broth microdilution method.
The subject of data set [7] is Klebsiella pneumoniae. In words: Inhibition of Klebsiella pneumoniae KP1010 SHV-12 assessed as cefepime MIC at 4 ug/ml by broth microdilution method. An outline of the steps:
as §1

Data set [8] relates to Klebsiella pneumoniae. Nature of the data set: Inhibition of Klebsiella pneumoniae KP1088 SHV-11 assessed as ertapenem MIC at 4 ug/ml by broth microdilution method. Summed up:
(§3)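 CLSI broth microdilution (M07-A9, 2012) against the clinical K. pneumoniae isolate. Carbapenem MICs were read alone and with 9f held at a fixed 4 μg/mL.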

In data set [9] the test system is Enterobacter cloacae. In words: Inhibition of Enterobacter cloacae ECL1058 SHV-11 assessed as biapenem MIC at 4 ug/ml by broth microdilution method.
In data set [10] the target is Carbapenem-hydrolyzing beta-lactamase KPC (Klebsiella pneumoniae) (UniProt Q9F663). Nature of the data set: Inhibition of Klebsiella pneumoniae KP1084 KPC-3 assessed as biapenem MIC at 4 ug/ml by broth microdilution method.
The target in data set [11] is Beta lactamase TEM-1 (Klebsiella pneumoniae) (UniProt Q7B899). In words: Inhibition of Klebsiella pneumoniae KP1087 TEM-1 assessed as biapenem MIC at 4 ug/ml by broth microdilution method. An outline of the steps:
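Carbapenem MIC by CLSI broth microdilution (M07-A9), carbapenem titrated with inhibitor held at fixed 4 μg/mL, against clinical serine-carbapenemase-producing strain KP1087 (KPC-2, CTX-M-15, SHV-11, TEM-1; double porin mutant).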

Data set [12] in a line: Half life in rat at 100 mg/kg, iv administered as 0.5 hrs infusion by HPLC-MS method. It is filed as ADME, organism-based. To be noted: in vivo.
Data set [13] in a line: AUC (0 to infinity) in rat at 1000 mg/kg, iv administered as 0.5 hrs infusion by HPLC-MS method. It is filed as ADME, organism-based. On the set-up: dose 1000 mg/kg, route intravenous, time infinity. To be noted: in vivo.
In data set [14] the test system is Klebsiella pneumoniae. Nature of the data set: Inhibition of Klebsiella pneumoniae KP1087 SHV-11 assessed as biapenem MIC at 4 ug/ml by broth microdilution method. Summed up: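 CLSI broth microdilution (M07-A9) against clinical K. pneumoniae strain KP1087 (KPC-2, CTX-M-15, SHV-11, TEM-1); carbapenem MIC (μg/mL) read with the inhibitor held at a fixed 4 μg/mL, alongside carbapenem alone.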

Data set [15] has as its target T1, Class A carbapenemase (Enterobacter cloacae). Nature of the data set: Inhibition of Enterobacter cloacae ECL1058 KPC-3 assessed as imipenem MIC at 4 ug/ml by broth microdilution method.
Data set [16] deals with Klebsiella pneumoniae. In words: Inhibition of Klebsiella pneumoniae KP1088 SHV-11 assessed as biapenem MIC at 4 ug/ml by broth microdilution method. An outline of the steps:
as §3

The target in data set [17] is T2, Beta-lactamase SHV-1 (Klebsiella pneumoniae) (UniProt P0AD64).
T2 sequence (whole entry): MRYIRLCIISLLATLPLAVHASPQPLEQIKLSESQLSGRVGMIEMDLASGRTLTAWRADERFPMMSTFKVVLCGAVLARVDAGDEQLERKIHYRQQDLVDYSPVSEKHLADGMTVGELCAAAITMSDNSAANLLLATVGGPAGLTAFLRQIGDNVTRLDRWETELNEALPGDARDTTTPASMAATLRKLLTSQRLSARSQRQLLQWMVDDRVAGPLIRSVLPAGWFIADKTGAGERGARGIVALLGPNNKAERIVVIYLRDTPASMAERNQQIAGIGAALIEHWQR
In words: Inhibition of Klebsiella pneumoniae KP1083 SHV-1 assessed as imipenem MIC at 4 ug/ml by broth microdilution method.

Data set [18] deals with T2, Beta-lactamase SHV-1 (Klebsiella pneumoniae). Nature of the data set: Inhibition of Klebsiella pneumoniae KP1083 SHV-1 assessed as biapenem MIC at 4 ug/ml by broth microdilution method. Summed up:
as §2

The target of data set [19] is Class A carbapenemase KPC-2 (Escherichia coli) (UniProt A8DS27). In words: Inhibition of Escherichia coli EC1007 KPC-3 assessed as meropenem MIC at 4 ug/ml by broth microdilution method.
Data set [20] deals with Klebsiella pneumoniae. In words: Inhibition of Klebsiella pneumoniae KP1082 KPC-2 assessed as ertapenem MIC at 4 ug/ml by broth microdilution method. An outline of the steps:
as §2

Broadly, the IC50 is the concentration needed to halve the response being measured. A low value points to higher potency. What is called half-life is the time needed for the level to fall by half in the phase considered. The term AUC(0-inf) denotes the area under the concentration-time curve extrapolated to infinity.

The structures appear in SMILES notation.

On to `O=C(O)C[C@@H]1CC[C@H](NC(=O)Cc2cccs2)B(O)O1` [VABORBACTAM], for which the MIC in the data set on Enterobacter cloacae [1] is 4 µg/mL; in data set [2] it was 8 µg/mL; in data set [3] it was below 0.06 µg/mL; in data set [5] it was below 0.06 µg/mL; with Klebsiella oxytoca it was 0.25 µg/mL; in the data set with Klebsiella pneumoniae [7], 0.25 µg/mL. For the same compound, the MIC with Klebsiella pneumoniae [8] was at most 0.06 µg/mL; in the data set on Enterobacter cloacae [9] it was below 0.06 µg/mL; in data set [10], 0.25 µg/mL; in [11], 0.25 µg/mL; with Klebsiella pneumoniae [14], 0.25 µg/mL; in [15], 0.25 µg/mL. Besides, the MIC is at most 0.06 µg/mL with Klebsiella pneumoniae [16]; 0.13 µg/mL in [17]; below 0.06 µg/mL in data set [18]; below 0.06 µg/mL in data set [19]; at most 0.06 µg/mL in the data set on Klebsiella pneumoniae [20]. Also, the concentration for half-maximal inhibition (IC50) (at Dipeptidyl peptidase 2; in data set [6]) was above 1000 µM in each case. In addition, the figures for the half-life in data set [4] and in data set [12] were 24 min and 25.2 min, respectively. This compound also came in with an AUC(0-inf) in [13] of 1040 µg·h/mL.
